According to ChEMBL document CHEMBL1154719, “Click chemistry: studies on the synthesis of novel fluorous tagged triazol-4-yl substituted quinazoline derivatives and their biological evaluation--theoretical and experimental validation” (2010):
≈ marks a conversion by molar mass, not a printed value.

Tests used:
Type in all cases: functional
[1] = tested on: Bacillus subtilis; assay: Antibacterial activity against Bacillus subtilis MTCC 441 by broth dilution method
Summary of the method: (§1)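 MIC by broth dilution in nutrient broth. Test bacteria were kept on nutrient agar slants and subcultured in Petri dishes before testing.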

[2] = tested on: Staphylococcus aureus; assay: Antibacterial activity against Staphylococcus aureus MTCC 96 by broth dilution method; summary of the method: as §1
[3] = tested on: Staphylococcus epidermidis; assay: Antibacterial activity against Staphylococcus epidermidis MTCC 435 by broth dilution method; summary of the method: as §1
[4] = tested on: Escherichia coli; assay: Antibacterial activity against Escherichia coli MTCC 443 by broth dilution method; summary of the method: as §1
[5] = tested on: Pseudomonas aeruginosa; assay: Antibacterial activity against Pseudomonas aeruginosa MTCC 741 by broth dilution method; summary of the method: as §1
[6] = tested on: Candida albicans; assay: Antifungal activity against Candida albicans MTCC 227 at 30 ug/ml after 48 hrs by agar cup diffusion method; conditions: MTCC 227, 48 h, read-out: DIZ
Summary of the method: (§2)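 Agar cup diffusion on autoclaved potato dextrose agar plates. Each plate was spread with 0.5 ml of a week-old culture, and test solutions at 30 and 100 per ml were added to cups. Plates were held at 28 °C for 48 h, and inhibition zone diameters were read in mm. Acetone served as the solvent control and amphotericin-B as the reference.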

[7] = tested on: Candida albicans; assay: Antifungal activity against Candida albicans MTCC 227 at 100 ug/ml after 48 hrs by agar cup diffusion method; conditions: MTCC 227, 48 h, read-out: DIZ; summary of the method: as §2
[8] = tested on: Saccharomyces cerevisiae; assay: Antifungal activity against Saccharomyces cerevisiae MTCC 36 at 100 ug/ml after 48 hrs by agar cup diffusion method; conditions: MTCC 36, 48 h, read-out: DIZ; summary of the method: as §2
[9] = tested on: Aspergillus niger; assay: Antifungal activity against Aspergillus niger MTCC 1344 at 30 ug/ml after 48 hrs by agar cup diffusion method; conditions: MTCC 1344, 48 h, read-out: DIZ; summary of the method: as §2
[10] = tested on: Aspergillus niger; assay: Antifungal activity against Aspergillus niger MTCC 1344 at 100 ug/ml after 48 hrs by agar cup diffusion method; conditions: MTCC 1344, 48 h, read-out: DIZ; summary of the method: as §2
[11] = tested on: Aspergillus flavus; assay: Antifungal activity against Aspergillus flavus MTCC 277 at 100 ug/ml after 48 hrs by agar cup diffusion method; conditions: MTCC 277, 48 h, read-out: DIZ; summary of the method: as §2
[12] = tested on: Rhizopus arrhizus; assay: Antifungal activity against Rhizopus oryzae MTCC 262 at 100 ug/ml after 48 hrs by agar cup diffusion method; conditions: MTCC 262, 48 h, read-out: DIZ; summary of the method: as §2
[13] = tested on: Diutina rugosa; assay: Antifungal activity against Candida rugosa NCIM 3462 at 100 ug/ml after 48 hrs by agar cup diffusion method; conditions: NCIM 3462, 48 h, read-out: DIZ; summary of the method: as §2
[14] = tested on: Saccharomyces cerevisiae; assay: Antifungal activity against Saccharomyces cerevisiae MTCC 36 at 30 ug/ml after 48 hrs by agar cup diffusion method; conditions: MTCC 36, 48 h, read-out: DIZ; summary of the method: as §2
[15] = tested on: Aspergillus flavus; assay: Antifungal activity against Aspergillus flavus MTCC 277 at 30 ug/ml after 48 hrs by agar cup diffusion method; conditions: MTCC 277, 48 h, read-out: DIZ; summary of the method: as §2
[16] = tested on: Rhizopus arrhizus; assay: Antifungal activity against Rhizopus oryzae MTCC 262 at 30 ug/ml after 48 hrs by agar cup diffusion method; conditions: MTCC 262, 48 h, read-out: DIZ; summary of the method: as §2
[17] = tested on: Diutina rugosa; assay: Antifungal activity against Candida rugosa NCIM 3462 at 30 ug/ml after 48 hrs by agar cup diffusion method; conditions: NCIM 3462, 48 h, read-out: DIZ; summary of the method: as §2

SMILES | MIC [1] [mg/L] | MIC [2] [mg/L] | MIC [3] [mg/L] | MIC [4] [mg/L] | MIC [5] [mg/L] | zone of inhibition at 30 µg/mL [6] [mm] | zone of inhibition at 100 µg/mL [7] [mm] | zone of inhibition at 100 µg/mL [8] [mm] | zone of inhibition at 30 µg/mL [9] [mm] | zone of inhibition at 100 µg/mL [10] [mm] | zone of inhibition at 100 µg/mL [11] [mm] | zone of inhibition at 100 µg/mL [12] [mm] | zone of inhibition at 100 µg/mL [13] [mm] | zone of inhibition at 30 µg/mL [14] [mm] | zone of inhibition at 30 µg/mL [15] [mm] | zone of inhibition at 30 µg/mL [16] [mm] | zone of inhibition at 30 µg/mL [17] [mm]
O=c1c2ccccc2nc(-c2ccccc2)n1Cc1cn(CCC(F)(F)C(F)(F)C(F)(F)C(F)(F)C(F)(F)C(F)(F)F)nn1 | 150 (≈ 231 µM) | 150 (≈ 231 µM) | 150 (≈ 231 µM) | 75 (≈ 115 µM) | 37.5 (≈ 57.7 µM) | 9 | 12 | 12 | 9 | 12 | 12 | 10 | 10 | 8 | 8 |  | 
O=c1c2ccccc2nc(-c2c(F)cccc2F)n1Cc1cn(CCC(F)(F)C(F)(F)C(F)(F)C(F)(F)C(F)(F)C(F)(F)F)nn1 | 150 (≈ 219 µM) | 150 (≈ 219 µM) | 150 (≈ 219 µM) | 150 (≈ 219 µM) | 150 (≈ 219 µM) | 7 | 10 |  | 7 | 10 |  |  |  |  |  |  | 
O=c1c2ccccc2nc(-c2c(F)cccc2F)n1Cc1cn(CCC(F)(F)C(F)(F)C(F)(F)C(F)(F)C(F)(F)C(F)(F)C(F)(F)C(F)(F)F)nn1 | 150 (≈ 191 µM) | 150 (≈ 191 µM) | 150 (≈ 191 µM) | 75 (≈ 95.5 µM) | 75 (≈ 95.5 µM) | 7 | 10 | 9 | 7 | 10 | 9 | 9 | 9 |  |  |  | 
O=c1c2ccccc2nc(C(F)(F)F)n1Cc1cn(CCC(F)(F)C(F)(F)C(F)(F)C(F)(F)C(F)(F)C(F)(F)F)nn1 | 150 (≈ 234 µM) | 150 (≈ 234 µM) | 150 (≈ 234 µM) | 75 (≈ 117 µM) | 75 (≈ 117 µM) |  | 9 | 12 |  | 9 | 12 | 13 | 13 | 9 | 9 | 8 | 8
FC(F)(F)C(F)(F)C(F)(F)C(F)(F)C(F)(F)C(F)(F)C(F)(F)C(F)(F)CCn1cc(COc2nc(-c3ccccc3)nc3ccccc23)nn1 | 150 (≈ 200 µM) | 150 (≈ 200 µM) | 150 (≈ 200 µM) | 150 (≈ 200 µM) | 75 (≈ 100 µM) | 7 | 10 | 10 | 7 | 10 | 10 | 10 | 10 | 7 | 7 |  | 

More lines, in order of falling MIC [1], values ahead:

MIC [1] [mg/L] | MIC [2] [mg/L] | MIC [3] [mg/L] | MIC [4] [mg/L] | MIC [5] [mg/L] | SMILES | zone of inhibition at 30 µg/mL [6] [mm] | zone of inhibition at 100 µg/mL [7] [mm] | zone of inhibition at 100 µg/mL [8] [mm] | zone of inhibition at 30 µg/mL [9] [mm] | zone of inhibition at 100 µg/mL [10] [mm] | zone of inhibition at 100 µg/mL [11] [mm] | zone of inhibition at 100 µg/mL [12] [mm] | zone of inhibition at 100 µg/mL [13] [mm] | zone of inhibition at 30 µg/mL [14] [mm] | zone of inhibition at 30 µg/mL [15] [mm] | zone of inhibition at 30 µg/mL [16] [mm] | zone of inhibition at 30 µg/mL [17] [mm]
150 (≈ 231 µM) | 75 (≈ 115 µM) | 75 (≈ 115 µM) | 75 (≈ 115 µM) | 75 (≈ 115 µM) | FC(F)(F)C(F)(F)C(F)(F)C(F)(F)C(F)(F)C(F)(F)CCn1cc(COc2nc(-c3ccccc3)nc3ccccc23)nn1 | 8 | 11 | 9 | 8 | 11 | 9 |  |  |  |  |  | 
150 (≈ 202 µM) | 150 (≈ 202 µM) | 150 (≈ 202 µM) | 150 (≈ 202 µM) | 150 (≈ 202 µM) | FC(F)(F)c1nc(OCc2cn(CCC(F)(F)C(F)(F)C(F)(F)C(F)(F)C(F)(F)C(F)(F)C(F)(F)C(F)(F)F)nn2)c2ccccc2n1 |  | 9 |  |  | 9 |  |  |  |  |  |  | 
18.8 (≈ 29.2 µM) | 9.38 (≈ 14.6 µM) | 9.38 (≈ 14.6 µM) | 75 (≈ 117 µM) | 37.5 (≈ 58.5 µM) | FC(F)(F)c1nc(OCc2cn(CCC(F)(F)C(F)(F)C(F)(F)C(F)(F)C(F)(F)C(F)(F)F)nn2)c2ccccc2n1 | 8 | 12 | 9 | 8 | 12 | 9 | 9 | 9 |  |  |  | 
